Experimental data from ChEMBL document CHEMBL1212735, “Metronidazole resistance in Prevotella spp. and description of a new nim gene in Prevotella baroniae” (2010).

Columns and labels:
Type in all cases: functional
Prevotella nanceiensis [1] = assay: Antimicrobial activity against Prevotella nanceiensis LBN 298 deficient in nim gene assessed as inhibition of growth at 48 hrs by Etest method; conditions: Hoylesella nanceiensis, LBN 298, 48 h
Method in brief: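 Metronidazole Etest, per the manufacturer's instructions, on brucella blood agar with hemin and vitamin K1. Read after 48 h at 35°C under anaerobic conditions. Breakpoints were ≤ 4 μg/ml susceptible and ≥ 8 μg/ml resistant (EUCAST). Duplicate assays.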

Prevotella bivia [2] = assay: Antimicrobial activity against slow growing colonies of Prevotella bivia LBN 334 deficient in nim gene assessed as inhibition of growth at 48 hrs by agar dilution method; conditions: LBN 334, 48 h
Method in brief: (§1)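 Slowly growing colonies inside the Etest inhibition zone, seen after prolonged incubation (an additional 72 h after the 48 h reading), were subcultured without antibiotic. They were then retested for metronidazole MIC by agar dilution on supplemented brucella blood agar under anaerobic conditions.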

Prevotella bivia [3] = assay: Antimicrobial activity against Prevotella bivia LBP 78 deficient in nim gene assessed as inhibition of growth at 48 hrs by agar dilution method; conditions: LBP 78, 48 h
Method in brief: (§2)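 Metronidazole MIC by agar dilution (CLSI M11-A7) on brucella agar with 5% sheep blood, hemin and vitamin K1. Plates were read after 48 h at 35°C under anaerobic conditions. Susceptible was MIC ≤ 4 μg/ml and resistant MIC ≥ 8 μg/ml (EUCAST). B. fragilis ATCC 25285T and B. thetaiotaomicron ATCC 29741 were run as controls. Duplicate assays.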

Prevotella baroniae [4] = assay: Antimicrobial activity against Prevotella baroniae LBN 475 expressing nim gene assessed as inhibition of growth at 48 hrs by agar dilution method; conditions: Segatella baroniae, LBN 475, 48 h; method in brief: as §2
Prevotella bivia [5] = assay: Antimicrobial activity against Prevotella bivia LBN 478 deficient in nim gene assessed as inhibition of growth at 48 hrs by agar dilution method; conditions: LBN 478, 48 h; method in brief: as §2
Prevotella nanceiensis [6] = assay: Antimicrobial activity against Prevotella nanceiensis LBN 293b deficient in nim gene assessed as inhibition of growth at 48 hrs by agar dilution method; conditions: Hoylesella nanceiensis; method in brief: as §2
Prevotella bivia [7] = assay: Antimicrobial activity against slow growing colonies of Prevotella bivia LBN 467 deficient in nim gene assessed as inhibition of growth at 48 hrs by agar dilution method; conditions: LBN 467, 48 h
Method in brief: (§3)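 Metronidazole MIC by agar dilution per CLSI M11-A7 on brucella agar with 5% sheep blood, hemin and vitamin K1. Plates incubated anaerobically at 35°C and read at 48 h, with a second reading after a further 72 h. B. fragilis ATCC 25285T and B. thetaiotaomicron ATCC 29741 served as controls. Done in duplicate; EUCAST breakpoints applied (S ≤4, R ≥8 μg/ml).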

Prevotella baroniae [8] = assay: Antimicrobial activity against Prevotella baroniae LBP 19 expressing nim gene assessed as inhibition of growth at 48 hrs by agar dilution method; conditions: Segatella baroniae, LBP 19, 48 h; method in brief: as §2
Prevotella bivia [9] = assay: Antimicrobial activity against slow growing colonies of Prevotella bivia LBN 332 deficient in nim gene assessed as inhibition of growth at 48 hrs by agar dilution method; conditions: LBN 332, 48 h; method in brief: as §1
Prevotella bivia [10] = assay: Antimicrobial activity against slow growing colonies of Prevotella bivia LBN 371 deficient in nim gene assessed as inhibition of growth at 48 hrs by agar dilution method; conditions: LBN 371, 48 h; method in brief: as §3
Prevotella bivia [11] = assay: Antimicrobial activity against Prevotella bivia LBN 332 deficient in nim gene assessed as inhibition of growth at 48 hrs by agar dilution method; conditions: LBN 332, 48 h; method in brief: as §2
Prevotella bivia [12] = assay: Antimicrobial activity against Prevotella bivia LBN 343 deficient in nim gene assessed as inhibition of growth at 48 hrs by agar dilution method; conditions: LBN 343, 48 h
Method in brief: (§4)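 Agar dilution MIC on brucella agar with 5% sheep blood, hemin and vitamin K1, following CLSI M11-A7. Plates read after 48 h at 35°C under anaerobic conditions, with B. fragilis ATCC 25285T and B. thetaiotaomicron ATCC 29741 as controls. Assays in duplicate. Isolates kept at −80°C in brucella broth with 15% glycerol. Interpretation used EUCAST breakpoints (S ≤4, R ≥8 μg/ml).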

Prevotella bivia [13] = assay: Antimicrobial activity against Prevotella bivia LBN 467 deficient in nim gene assessed as inhibition of growth at 48 hrs by agar dilution method; conditions: LBN 467, 48 h; method in brief: as §2
Prevotella bivia [14] = assay: Antimicrobial activity against Prevotella bivia LBN 346 deficient in nim gene assessed as inhibition of growth at 48 hrs by agar dilution method; conditions: LBN 346, 48 h; method in brief: as §4
Prevotella nanceiensis [15] = assay: Antimicrobial activity against Prevotella nanceiensis LBN 293b deficient in nimI gene assessed as inhibition of growth after several passages on plates containing increasing concentration of compound by agar dilution method; conditions: Hoylesella nanceiensis
Method in brief: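 Induction of metronidazole resistance: bacterial suspensions inoculated onto brucella blood agar (5% sheep blood, hemin, vitamin K1) containing metronidazole at increasing concentrations, grown anaerobically at 37°C. Colonies growing at the highest concentration were retested for MIC by CLSI agar dilution on the same agar. Duplicate experiments.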

Prevotella bivia [16] = assay: Antimicrobial activity against slow growing colonies of Prevotella bivia LBP 52 deficient in nim gene assessed as inhibition of growth at 48 hrs by agar dilution method; conditions: LBP 52, 48 h; method in brief: as §3
Prevotella bivia [17] = assay: Antimicrobial activity against slow growing colonies of Prevotella bivia LBN 361 deficient in nim gene assessed as inhibition of growth at 48 hrs by agar dilution method; conditions: LBN 361, 48 h; method in brief: as §3
Prevotella bivia [18] = assay: Antimicrobial activity against slow growing colonies of Prevotella bivia LBN 331 deficient in nim gene assessed as inhibition of growth at 48 hrs by agar dilution method; conditions: LBN 331, 48 h; method in brief: as §1
Prevotella bivia [19] = assay: Antimicrobial activity against Prevotella bivia LBN 365 deficient in nim gene assessed as inhibition of growth at 48 hrs by agar dilution method; conditions: LBN 365, 48 h; method in brief: as §2
Prevotella nanceiensis [20] = assay: Antimicrobial activity against slow growing colonies of Prevotella nanceiensis LBN 410 deficient in nim gene assessed as inhibition of growth at 48 hrs by agar dilution method; conditions: Hoylesella nanceiensis, LBN 410, 48 h; method in brief: as §3
Prevotella bivia [21] = assay: Antimicrobial activity against slow growing colonies of Prevotella bivia LBN 336 deficient in nim gene assessed as inhibition of growth at 48 hrs by agar dilution method; conditions: LBN 336, 48 h; method in brief: as §1
Prevotella nanceiensis [22] = assay: Antimicrobial activity against slow growing colonies of Prevotella nanceiensis LBN 298 deficient in nim gene assessed as inhibition of growth at 48 hrs by agar dilution method; conditions: Hoylesella nanceiensis, LBN 298, 48 h; method in brief: as §3
Prevotella bivia [23] = assay: Antimicrobial activity against Prevotella bivia LBN 374 deficient in nim gene assessed as inhibition of growth at 48 hrs by agar dilution method; conditions: LBN 374, 48 h; method in brief: as §2
Prevotella bivia [24] = assay: Antimicrobial activity against slow growing colonies of Prevotella bivia LBN 445 deficient in nim gene assessed as inhibition of growth at 48 hrs by agar dilution method; conditions: LBN 445, 48 h; method in brief: as §3
Prevotella nanceiensis [25] = assay: Antimicrobial activity against slow growing colonies of Prevotella nanceiensis LBP 66 deficient in nim gene assessed as inhibition of growth at 48 hrs by agar dilution method; conditions: Hoylesella nanceiensis, LBP 66, 48 h; method in brief: as §3
Prevotella bivia [26] = assay: Antimicrobial activity against Prevotella bivia LBN 336 deficient in nim gene assessed as inhibition of growth at 48 hrs by agar dilution method; conditions: LBN 336, 48 h; method in brief: as §2
Prevotella bivia [27] = assay: Antimicrobial activity against slow growing colonies of Prevotella bivia LBP 65 deficient in nim gene assessed as inhibition of growth at 48 hrs by agar dilution method; conditions: LBP 65, 48 h; method in brief: as §3

Measured: MIC

Cc1ncc([N+](=O)[O-])n1CCO [METRONIDAZOLE]
16 µg/mL: Prevotella bivia [2] | Prevotella bivia [13] | Prevotella bivia [16] | Prevotella bivia [18] | Prevotella bivia [24]
1 µg/mL: Prevotella baroniae [8] | Prevotella bivia [12] | Prevotella bivia [14]
2 µg/mL: Prevotella nanceiensis [6] | Prevotella bivia [23] | Prevotella bivia [26]
256 µg/mL: Prevotella nanceiensis [15]
8 µg/mL: Prevotella nanceiensis [25]
32 µg/mL: Prevotella bivia [7] | Prevotella bivia [9] | Prevotella bivia [10] | Prevotella bivia [17] | Prevotella nanceiensis [20] | Prevotella bivia [21] | Prevotella nanceiensis [22] | Prevotella bivia [27]
4 µg/mL: Prevotella nanceiensis [1] | Prevotella bivia [3] | Prevotella baroniae [4] | Prevotella bivia [5] | Prevotella bivia [11] | Prevotella bivia [19]
